Measured values published in ChEMBL document CHEMBL4190381, “Biofilm inhibition and anti-Candida activity of a cationic lipo-benzamide molecule with twin-nonyl chain” (Bioorg Med Chem Lett, 2018).
In brackets after ≈: the same amount, converted by molar mass. Activity calls are given as the source filed them. No cut-off for these calls is given here.

Experiments:
Candida albicans [1] = experiment: Antifungal activity against Candida albicans ATCC 90028 planktonic cells assessed as inhibition of fungal growth incubated for 48 hrs by broth microdilution assay; assay type: functional; conditions: for MIC80: ATCC 90028, 48 h
Outline: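 Broth microdilution against planktonic C. albicans ATCC 90028. MIC is the lowest concentration giving […] relative to the growth control. Percent inhibition is taken against an untreated growth control and plotted versus concentration.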

Candida albicans [2] = experiment: Toxicity in Candida albicans ATCC 90028 planktonic cells assessed as induction of nucleic acids release at 12.5 ug/ml incubated for 1 hr by spectrophotometry; assay type: organism-based
Outline: (§1)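 C. albicans cells incubated with increasing compound concentrations. Supernatant OD260 (nucleic acids) and OD280 (proteins) recorded to quantify macromolecule release on lysis.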

Candida albicans [3] = experiment: Antifungal activity against Candida albicans SC5314 assessed as inhibition of fungal growth incubated for 48 hrs by broth microdilution assay; assay type: functional; conditions: SC5314, 48 h
Outline: (§2)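 Broth microdilution against planktonic Candida cultures, with fluconazole as reference antifungal. MIC read as lowest concentration giving […] relative to a growth control without compound. Percentage inhibition versus growth control was plotted against concentration.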

Candida albicans [4] = experiment: Antibiofilm eradication activity against Candida albicans ATCC 90028 grown on polystyrene surface assessed as inhibition of mature biofilm formation added 24 hrs after biofilm maturation and measured after 48 hrs by MTT assay; assay type: functional
Outline: (§3)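 1x10^6 C. albicans ATCC 90028 cells allowed to grow and adhere in polystyrene-coated 96-well wells; compound added at different time points to cover adhesion, biofilm formation or mature biofilm stages. Inhibition quantified by MTT metabolic assay against untreated growth control. BIC80 and BEC80 taken as concentrations giving 80% inhibition of formation or of mature biofilm respectively.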

Candida albicans [5] = experiment: Inhibition of adhesion of Candida albicans ATCC 90028 on polystyrene surface incubated for 90 mins by MTT assay; assay type: functional, organism-based
Outline: (§4)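 C. albicans ATCC 90028 cells adhered to polystyrene wells with test compound. Adhesion is quantified by MTT metabolic assay and expressed as percent inhibition versus an untreated growth control. Fluconazole is the reference, tested up to 25 µg ml-1.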

Nakaseomyces glabratus = experiment: Antifungal activity against Candida glabrata MTCC 3814 assessed as inhibition of fungal growth incubated for 48 hrs by broth microdilution assay; assay type: functional; conditions: MTCC 3814, 48 h; outline: as §2
Candida tropicalis = experiment: Antifungal activity against Candida tropicalis MTCC 9038 assessed as inhibition of fungal growth incubated for 48 hrs by broth microdilution assay; assay type: functional; conditions: MTCC 9038, 48 h; outline: as §2
Candida albicans [6] = experiment: Antibiofilm activity against Candida albicans ATCC 90028 grown on polystyrene surface assessed as inhibition of biofilm formation added immediately after cell adhesion by MTT assay; assay type: functional; outline: as §3
Candida albicans [7] = experiment: Inhibition of adhesion of Candida albicans ATCC 90028 on polystyrene surface at 12.5 ug/ml incubated for 90 mins by MTT assay; assay type: functional; conditions: ATCC 90028, 1.5 h; outline: as §4
Candida albicans [8] = experiment: Toxicity in Candida albicans ATCC 90028 planktonic cells assessed as induction of protein release at 12.5 ug/ml incubated for 1 hr by spectrophotometry; assay type: organism-based; outline: as §1
Candida albicans [9] = experiment: Antifungal activity against Candida albicans DSY294 assessed as inhibition of fungal growth incubated for 48 hrs by broth microdilution assay; assay type: functional; conditions: DSY294, 48 h; outline: as §2
Candida albicans [10] = experiment: Toxicity in Candida albicans ATCC 90028 planktonic cells assessed as induction of morphological changes at 3.1 ug/ml incubated for 24 hrs by scanning electron Microscopy; assay type: organism-based
Outline: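 C. albicans ATCC 90028 cells incubated 24 h with 3.1 µg ml-1 compound. Surface morphology examined by scanning electron microscopy at 2500X and 5000X magnification against untreated cells.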

Candida albicans [11] = experiment: Antifungal activity against Candida albicans Gu4 assessed as inhibition of fungal growth incubated for 48 hrs by broth microdilution assay; assay type: functional; conditions: Gu4, 48 h; outline: as §2
Erythrocyte = experiment: Hemolytic activity in human erythrocytes assessed as induction of hemolysis incubated for 1 hr by spectrophotometry; assay type: cell-based
Outline: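 Human erythrocytes incubated with a range of concentrations. Released hemoglobin is measured spectrophotometrically and expressed as percent hemolysis. 1% Triton X-100 gives 100% lysis, and a buffer-treated sample is the negative control. HC90 is the concentration lysing 90% of RBCs.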

Candida albicans [12] = experiment: Antibiofilm activity against Candida albicans ATCC 90028 grown on polystyrene surface assessed as inhibition of biofilm formation at 1.56 to 25 ug/ml added immediately after cell adhesion by bright-field microscopy; assay type: functional, organism-based
Outline: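 1x10^6 C. albicans ATCC 90028 cells allowed to adhere and grow in polystyrene 96-well wells; compound at 1.56, 3.12, 6.25, 12.5 and 25 µg ml-1; biofilm examined microscopically against an untreated growth control.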

Candida parapsilosis = experiment: Antifungal activity against Candida parapsilosis MTCC 7043 assessed as inhibition of fungal growth incubated for 48 hrs by broth microdilution assay; assay type: functional; conditions: Lodderomyces parapsilosis, MTCC 7043, 48 h; outline: as §2
Candida albicans [13] = experiment: Antifungal activity against Candida albicans DSY296 assessed as inhibition of fungal growth incubated for 48 hrs by broth microdilution assay; assay type: functional; conditions: DSY296, 48 h; outline: as §2
Candida albicans [14] = experiment: Antifungal activity against Candida albicans Gu5 assessed as inhibition of fungal growth incubated for 48 hrs by broth microdilution assay; assay type: functional; conditions: Gu5, 48 h; outline: as §2
Pichia kudriavzevii = experiment: Antifungal activity against Candida krusei MTCC 9215 assessed as inhibition of fungal growth incubated for 48 hrs by broth microdilution assay; assay type: functional; conditions: MTCC 9215, 48 h; outline: as §2
[15] = Safety index, ratio of HC90 for hemolytic activity in human erythrocytes to MIC for antifungal activity against Candida albicans ATCC 90028 planktonic cells; assay type: toxicity, cell-based
Candida albicans [16] = experiment: Inhibition of adhesion of Candida albicans ATCC 90028 on polystyrene surface up to 25 ug/ml incubated for 90 mins by MTT assay; assay type: functional, organism-based; outline: as §3

Row | SMILES | growth inhibition (GI) (Candida albicans [1]) | MIC80 (Candida albicans [1]) [µg/mL] | MIC80 (Candida albicans [3]) [µg/mL] | MIC80 (Nakaseomyces glabratus) [µg/mL] | MIC80 (Candida tropicalis) [µg/mL] | MIC80 (Candida albicans [9]) [µg/mL] | MIC80 (Candida albicans [11]) [µg/mL] | MIC80 (Candida parapsilosis) [µg/mL] | MIC80 (Candida albicans [13]) [µg/mL] | MIC80 (Candida albicans [14]) [µg/mL] | MIC80 (Pichia kudriavzevii) [µg/mL] | other results
1 | CCCCCCCCCC[N+](C)(CCCCCCCCCC)CCNC(=O)c1ccc(OC)cc1.[I-] | Dose-dependent effect | ≤ 6.2 | – | – | – | – | – | – | – | – | – | –
2 | CCCCCCCCCCC[N+](C)(CCCCCCCCCCC)CCNC(=O)c1ccc(OC)cc1.[I-] | Dose-dependent effect | ≤ 3.1 | – | – | – | – | – | – | – | – | – | –
3 | CCCCCCCCC[N+](C)(CCCCCCCCC)CCNC(=O)c1ccc(OC)cc1.[I-] | Dose-dependent effect | 3.1 | 1.5 | 1.5 | 0.7 | 1.5 | 3.1 | 1.5 | 1.5 | 3.1 | 1.5 | Activity (Candida albicans [2]): Non-Toxic; MBEC80 (Candida albicans [4]): 12.5 µg/mL; inhibition (Candida albicans [5]): Dose-dependent effect; MBIC80 (Candida albicans [6]): 3.12 µg/mL; inhibition at 12.5 µg/mL (Candida albicans [7]): 90%; Activity (Candida albicans [8]): Non-Toxic; Activity (Candida albicans [10]): Non-Toxic; HC90 (Erythrocyte): 12.5 µg/mL; Activity (Candida albicans [12]): Active; selectivity ratio [15]: 4
4 | CCCCCCCC[N+](C)(CCCCCCCC)CCNC(=O)c1ccc(OC)cc1.[I-] | Dose-dependent effect | ≤ 6.2 | – | – | – | – | – | – | – | – | – | –
5 | OC(Cn1cncn1)(Cn1cncn1)c1ccc(F)cc1F [FLUCONAZOLE] | – | 4 (≈ 13.1 µM) | 2 (≈ 6.53 µM) | 4 (≈ 13.1 µM) | 4 (≈ 13.1 µM) | 4 (≈ 13.1 µM) | 4 (≈ 13.1 µM) | 2 (≈ 6.53 µM) | 128 (≈ 418 µM) | 128 (≈ 418 µM) | 64 (≈ 209 µM) | inhibition (Candida albicans [4]): inactive; inhibition (Candida albicans [16]): inactive; inhibition (Candida albicans [6]): inactive
